FGF22 binding: shifts melting point of recombinant human FGF22; recombinant FGF22 thermal shift, SYPRO orange fluorescence; percent of sucrose octasulfate shift, DMSO zero; Q9HCT0; AID 651658; 1.5% of 340,000 active; activity (Tm shift, normalised), % at 9.99 µM;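 active means mean Tm shift, scaled 0 neutral to 100 positive control, at about 1.3% or above, every replicate too, limit read from the data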
Target sequence (Q9HCT0 whole entry, looked up): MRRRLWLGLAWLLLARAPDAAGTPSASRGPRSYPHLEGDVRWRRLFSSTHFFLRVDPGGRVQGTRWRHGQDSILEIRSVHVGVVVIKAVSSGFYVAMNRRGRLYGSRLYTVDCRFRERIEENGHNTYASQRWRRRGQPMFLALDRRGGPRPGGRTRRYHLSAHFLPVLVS
S100A4 MyoIIA: inhibitors of human S100A4 binding to myosin IIA peptide; P26447; 0.14% of 360,000 active; inhibition, % at 10.7 µM; S100A4/TAMRA-MyoIIA peptide fluorescence polarization;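 active means mean inhibition of at least 70% across replicates, with every replicate also reaching that level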
Target sequence (P26447 whole entry, looked up): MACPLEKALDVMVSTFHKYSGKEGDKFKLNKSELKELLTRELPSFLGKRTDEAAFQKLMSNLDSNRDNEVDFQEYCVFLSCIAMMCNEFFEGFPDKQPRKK
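Test system – S100A4 monomer (human) · Compound – single-point compound testing · Schedule – 5 min incubation before reading · Probe or stimulus – TAMRA-labelled myosin IIA heavy-chain peptide probe, 5 nM · Benchmarks – neutral control DMSO, positive control TFP · Medium – Calcium-containing HEPES buffer, pH 7.2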
miR-122 sensor: inhibitors of miR-122 in Huh7 cells; Huh7 miR-122 Renilla luciferase sensor, 48 h; neutral wells = 0, positive control = 100; activation (reporter increase), % at 12.5 µM; 0.3% of 340,000 active;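 active means mean replicate activation score at least 90 and every replicate individually at or above 90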;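 further: higher luciferase means less miR-122 activity so hits act as miR-122 inhibitors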
SIRT5 inh: inhibitors of human sirtuin-5 desuccinylase; 1.1% of 330,000 active; inhibition, % at 15 µM; Purified SirT5, succinyl-peptide AMC, trypsin-coupled fluorescence; in the data active means inhibition above about 15%
Target sequence (Q9NXA8 whole entry, looked up): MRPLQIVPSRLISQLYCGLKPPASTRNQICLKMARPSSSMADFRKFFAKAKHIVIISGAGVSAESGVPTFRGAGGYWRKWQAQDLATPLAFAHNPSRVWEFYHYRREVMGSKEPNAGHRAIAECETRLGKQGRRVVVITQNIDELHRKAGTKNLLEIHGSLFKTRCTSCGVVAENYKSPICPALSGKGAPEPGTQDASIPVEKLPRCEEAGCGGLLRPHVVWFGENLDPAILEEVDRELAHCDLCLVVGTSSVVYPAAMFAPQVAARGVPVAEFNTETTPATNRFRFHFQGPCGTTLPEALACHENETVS
E-sel inducer: induces E-selectin expression in human endothelial cells; HUVEC E-selectin immunofluorescence imaging; normalized: neutral wells 0, TNF-alpha wells 100; 0.37% of 260,000 active; activation, % at 7.58 µM; P16581;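 active means mean E-selectin-positive cell signal at least 10% of the positive control, reached in at least 60% of replicates, without over 20% cell loss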
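assay system = HUVEC, human umbilical vein endothelial cells | input = 3,000 HUVEC seeded per well | medium = EGM-2 growth medium on 0.1% gelatin-coated wells | dosing = one compound dose added by pin transfer | signal = immunofluorescence imaging | read-out basis = % PE-positive cells | control set = TNF-alpha, DMSO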
Numbers stand for hits; - = inactive; . = no result given; ! = a repeat was not active; [ ] = another dose, or the depositor's remark. Shown are actives, neighbours in structure and some others; about 2.5% of the full set was active somewhere.

SMILES | FGF22 binding | S100A4 MyoIIA | miR-122 sensor | SIRT5 inh | E-sel inducer
COc1ccc(S(=O)(=O)Nc2cccc3c2O[C@H](CN(C)C(=O)Nc2c(C)noc2C)[C@@H](C)CN([C@H](C)CO)C3=O)cc1 | - | - | - | - | 41!
COc1ccc(NC(=O)N(C)C[C@@H]2OCc3ccccc3-c3c(n(C)c4ccccc34)C(=O)N([C@@H](C)CO)C[C@@H]2C)cc1 | - | - | . | 20.5 | -
CC(O)C(=O)N/N=C/c1ccccc1C(=O)O (stereo not given) | - | - | - | - | 375
CC1S/C(=N/N=C2CCCCC2)NC1=O (stereo not given) | - | - | - | - | -
CN(C)CCNc1c2c(nc3ccccc13)CCC2 | - | - | - | - | -
O=C(OCC(=O)N1CCC(Cc2ccccc2)CC1)c1ccccc1O | 43 | - | - | . | -
COc1ccc(NC(=O)N(C)C[C@@H]2Oc3c(NC(=O)Nc4c(C)noc4C)cccc3C(=O)N([C@H](C)CO)C[C@H]2C)cc1 | - | - | - | - | -
Cc1noc(C)c1S(=O)(=O)N(C)C[C@@H]1Oc2ccc(N(C)C)cc2CC(=O)N([C@H](C)CO)C[C@H]1C | - | - | - | - | -
O=C(NCC[C@H]1CC[C@H](NC(=O)C2CCCCC2)[C@@H](CO)O1)c1cc(Cl)cc(Cl)c1 | - | - | . | - | -
CCCNC(=O)N1CC2(C1)[C@H](c1ccccc1)[C@@H](CO)N2C(=O)C1CCCC1 | . | - | . | - | -
COc1ccc(NC(=O)N2CCCCN3[C@@H](CO)[C@@H](c4ccc(-c5ccccc5C)cc4)[C@@H]3C2)cc1 | - | - | - | - | -
CCCC(=O)Nc1ccc2c(c1)OC[C@@H](C)N(C(=O)CC1CC1)C[C@@H](C)[C@H](OC)CN(C)C2=O | - | - | - | . | -
COc1ccc(S(=O)(=O)N(C)C[C@@H]2Oc3ccc(NS(=O)(=O)c4ccc(C)cc4)cc3CC(=O)N([C@H](C)CO)C[C@@H]2C)cc1 | - | . | - | . | -
O=C(NC[C@@H]1N[C@@H](CO)[C@H]1c1ccc(-c2ccccc2F)cc1)c1ccccc1 | - | - | - | - | -
COC(=O)C1=C(C)N(Cc2ccccc2C(F)(F)F)C(=NCc2ccc3c(c2)OCO3)NC1c1cccc(F)c1 (stereo not given) | - | - | . | 17 | -
O=C(c1ccccc1)N1CC(=O)N2[C@@H](CO)[C@H](c3ccc(C#Cc4ccccc4)cc3)[C@@H]2C1 | . | - | . | - | -
CCOC(=O)c1c(C)[n+]([O-])c2ccc3c(non3O)c12 | 44 | - | - | - | .
C[C@@H]1CN([C@@H](C)CO)C(=O)c2cc(N(C)C)ccc2O[C@@H]1CN(C)Cc1ccc(C(=O)Nc2ccccc2N)cc1 | - | - | 253.9[16.7 µM] | . | .
COc1ccc(C#Cc2ccc3c(c2)[C@@H]2[C@@H](CCN2C(=O)C2CCC2)[C@H](CO)N3)cc1 | . | - | . | 17.1 | -
CCCCNC(=O)N1CCN(Cc2ccc(F)cc2)CC1 | - | - | . | 20.2 | .
COc1cc(CCCN2C(=S)NC[C@H]2Cc2ccc(O)cc2)cc(OC)c1OC | - | - | - | 32 | -
O=C(c1ccccc1)N1Cc2ccccc2[C@H]2OC(c3ccc(OCCCO)cc3)=N[C@@]2(CCS(=O)(=O)c2ccccc2)C1=O | - | - | . | - | .
COCC(=O)N1C[C@@H](C)[C@@H](OC)CN(C)C(=O)c2ccc(NC(=O)c3ccccc3)cc2OC[C@@H]1C | - | - | - | - | -
CN1/C(=C\C=C(C#N)C#N)C(C)(C)c2ccccc21 | - | 160 | - | - | -
COCC(=O)N1CCC2(CC1)CN(C(=O)COC)[C@H](CO)c1c2c2ccc(OC)cc2n1C | - | . | . | . | -
SMILES | FGF22 binding | S100A4 MyoIIA | miR-122 sensor | SIRT5 inh | E-sel inducer
Cc1c(NCc2cccnc2)cccc1C(=O)O | - | - | - | - | -
COc1ccc(NC(=O)Nc2cccc3c2O[C@H](CN(C)C(=O)Nc2ccc(OC)cc2)[C@@H](C)CN([C@@H](C)CO)C3=O)cc1 | - | - | - | - | -
CCN(c1ccccc1)S(=O)(=O)c1ccc(OC)c(NC(=O)c2ccco2)c1 | 43 | - | - | . | -
CS(=O)(=O)c1ccc(Cl)c(NC(=O)CCc2ccccc2)c1 | 43.4 | - | . | - | -
CCOc1ccc(OCCn2nnc3ccccc3c2=O)cc1 | 44 | - | . | - | .
C[C@@H]1CCCCO[C@H](CN(C)C(=O)Nc2cccc3ccccc23)[C@@H](C)CN([C@H](C)CO)C(=O)c2cc(N(C)C)ccc2O1 | - | - | - | 27.0! | -
Cc1ccc2nc(SC(C)C(=O)N3CCCC3)[nH]c2c1 (stereo not given) | . | . | - | . | .
COc1cc(C(=O)NNc2nc3cc4c(cc3s2)OCO4)cc(OC)c1OC | - | - | - | - | 108
NC(=O)c1ccc(=O)n(C2OC(CO)C(O)C2O)c1 (stereo not given) | 44.1 | - | - | - | -
Cc1noc(C)c1NC(=O)N(C)C[C@H]1Oc2ccc(NS(=O)(=O)c3cccs3)cc2C(=O)N([C@H](C)CO)C[C@H]1C | - | - | - | - | 28.7
COc1ccc(NC(=O)N2C[C@H](O)COC[C@@H]3O[C@@H](CC(=O)N4CCCCC4)CC[C@H]32)cc1 | - | - | - | 25.4 | -
CC(=O)c1cccc(CN2CCN(CC=C(C)C)C(CCO)C2)c1 (stereo not given) | - | - | - | 17 | -
C[C@H](CO)N1C[C@H](C)[C@@H](CN(C)S(C)(=O)=O)OCCCC[C@H](C)Oc2ccc(NS(C)(=O)=O)cc2C1=O | - | . | - | . | -
Cc1[nH][nH]c(=O)c1/C=N/N1CCOCC1 | 42.9 | - | - | - | .
CN(C)CC(=O)Nc1ccc2c(c1)[C@H]1C[C@@H](CC(=O)NCc3ccc(-c4ccccc4)cc3)O[C@@H](CO)[C@H]1O2 | - | - | - | - | -
CCCC(=O)NC(c1ccc(OC)c(OC)c1)c1cc(Cl)c2cccnc2c1O (stereo not given) | 43 | - | - | - | .
CC(C)(O)C#Cc1ccc([C@H]2[C@@H](CO)N3CCCCN(C(=O)c4ccc(F)cc4)C[C@H]23)cc1 | - | - | - | - | -
Cc1cccc(C)c1NC(=O)N1CCCCCCC1 | - | - | . | 28.4 | -
Cc1ccc(-c2ccc3c(c2)O[C@@H](CN(C)C(=O)Nc2ccccc2)[C@@H](C)CN([C@@H](C)CO)S3(=O)=O)cc1 | 1.5 | - | . | - | -
CN(C)CC(=O)N1[C@H](C(=O)NCc2ccccc2F)[C@@H](CO)[C@@H]2Cn3c(cccc3=O)[C@@H]21 | . | - | . | - | -
O=c1[nH]c2ccccc2nc1/C=C/c1ccccc1 | - | - | - | - | .
COCCNC(=O)CN1C(=O)NC2(CCCCCC2)C1=O | - | - | . | 16.9 | .
CN(C)/C=C/C(=O)c1ccc(Br)s1 | 43 | - | - | - | -
C[C@H](CO)N1C[C@H](C)[C@@H](CN(C)C(=O)Nc2ccc(F)cc2)OCc2ccccc2-c2c(n(C)c3ccccc23)C1=O | - | - | . | 15.5 | -
CCCCCCN1C2=NCCN2c2ccccc21 | . | . | - | . | .
CCN(CC)S(=O)(=O)c1ccc(C(=O)NCc2ccc3c(c2)cc(C)n3C)cc1 | - | - | . | - | .
C[C@@H]1CN([C@@H](C)CO)C(=O)c2cc(NS(=O)(=O)c3ccccc3)ccc2O[C@@H]1CN(C)Cc1ccc(-c2ccccc2)cc1 | - | - | - | 17.6 | -

Screens deposited in PubChem by Broad Institute.
